Drawing on ChEMBL document CHEMBL1141578, “Structure-based optimization of cephalothin-analogue boronic acids as beta-lactamase inhibitors” (Bioorg Med Chem, 2008), this text covers Ki for seven molecules.

The nature of assay [1]: Inhibition of AmpC beta lactamase.
The nature of assay [2]: Inhibition of beta lactamase TEM1.
Assay [3] in a line: Inhibition of AmpC beta lactamase N289A mutant. The gist of the method:
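Rates were taken at steady state after the lag phase. Ki came from progress curves with and without inhibitor (Waley method), averaged over five inhibitor concentrations giving ≥50% inhibition, each in triplicate.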

Assay [4] is described as follows: Inhibition of beta lactamase TEM30.

In assay [1], `O=C(Cc1cccs1)N[C@H](B(O)O)c1ccccc1` registered an inhibition constant (Ki) of 0.035 µM.
Turning to `O=C(O)/C=C/c1cccc([C@H](NC(=O)Cc2cccs2)B(O)O)c1`, the Ki in assay [2] was 0.106 µM; in assay [3] it was 0.0028 µM; in assay [4], 3.8 µM.
As for `O=C(Cc1cccs1)N[C@H](B(O)O)c1cccc(C(=O)O)c1`, the Ki worked out at 0.064 µM in assay [2], 0.017 µM in assay [3], 0.001 µM in assay [1] and 7.8 µM in assay [4].
In turn, `CB(O)O` [METHANE BORONIC ACID] displayed an inhibition constant (Ki) in assay [1] of 1000 µM.
`CC(=O)OCC1=C(C(=O)O)N2C(=O)[C@@H](NC(=O)Cc3cccs3)[C@H]2SC1` [CEPHALOTHIN] registered a Ki in assay [1] of 0.32 µM.
For the molecule `O=C(Cc1cccs1)NCB(O)O`, the Ki in assay [1] amounted to 0.32 µM.
In assay [1], `CC(=O)NCB(O)O` [ACETAMIDOMETHYLBORONIC ACID] came in with an inhibition constant Ki of 18.5 µM.

The Ki is a measure of affinity in units of concentration, obtained from inhibition or displacement. Lower therefore signals higher affinity.
